Activity calls are given as the source filed them. The rule behind the calls is not given here.

Data set [1] concerns L1210. As to the kind of experiment: Antileukemic activity against mouse L1210 cells allografted in BDF1 mouse assessed as increase in life span of host at 27.8 umol/kg, ip relative to control. The format is functional. Put shortly: (§1)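 BDF1 mice, 5 weeks old, were inoculated ip with 5×10^5 L1210 cells; test groups had 4 males and 4 females, controls 5 males and 5 females. A single ip dose was given on the day after inoculation, as a suspension in vehicle for the insoluble compounds. Read-out was increase in life span over controls, with survivors past 30 days counted as 30 days.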

Data set [2] is described as follows: Solubility of the compound. The format is physicochemical.
For data set [3], the system named is L1210. The experiment in a line: Antileukemic activity against mouse L1210 cells allografted in BDF1 mouse assessed as host survival at 132 umol/kg, ip after 30 days. The format is functional, organism-based. In outline:
(§2)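 BDF1 mice, 5 weeks old, were inoculated ip with 5×10^5 L1210 cells in 0.1 ml saline. Test groups were 4 male and 4 female mice; controls were 5 male and 5 female. Insoluble compounds were suspended in vehicle. Dosing was ip, either once on the day after inoculation or daily for 5 days. Read-out was increase in life span over controls. Mice alive beyond 30 days were counted as 30 days and scored as survivors.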

Data set [4] deals with L1210. As to the kind of experiment: Antileukemic activity against mouse L1210 cells allografted in BDF1 mouse assessed as increase in life span of host at 132 umol/kg, ip relative to control. The format is functional. In outline: as §2
Data set [5] concerns L1210. The experiment in a line: Antileukemic activity against mouse L1210 cells allografted in BDF1 mouse assessed as host survival at 65.8 umol/kg, ip after 30 days. The format is functional, organism-based. In outline:
as §2

In data set [6] the test system is L1210. As to the kind of experiment: Antileukemic activity against mouse L1210 cells allografted in BDF1 mouse assessed as increase in life span of host at 26.3 umol/kg, ip relative to control. The format is functional. Put shortly: as §1
Data set [7] concerns L1210. The experiment in a line: Antileukemic activity against mouse L1210 cells allografted in BDF1 mouse assessed as host survival at 5.56 umol/kg, ip after 30 days. The format is functional, organism-based. Put shortly: as §2
The test system of data set [8] is L1210. The experiment in a line: Antileukemic activity against mouse L1210 cells allografted in BDF1 mouse assessed as increase in life span of host at 5.56 umol/kg, ip relative to control. The format is functional. In outline:
as §1

Data set [9] concerns L1210. As to the kind of experiment: Antileukemic activity against mouse L1210 cells allografted in BDF1 mouse assessed as increase in life span of host at 65.8 umol/kg, ip relative to control. The format is functional. In outline:
as §1

In data set [10] the test system is L1210. As to the kind of experiment: Antileukemic activity against mouse L1210 cells allografted in BDF1 mouse assessed as host survival at 287 umol/kg, ip after 30 days. The format is functional, organism-based. In outline:
as §2

For data set [11], the system named is L1210. The experiment in a line: Antileukemic activity against mouse L1210 cells allografted in BDF1 mouse assessed as increase in life span of host at 5.74 umol/kg, ip relative to control. The format is functional. Put shortly:
as §1

The subject of data set [12] is L1210. As to the kind of experiment: Antileukemic activity against mouse L1210 cells allografted in BDF1 mouse assessed as host survival at 28.7 umol/kg, ip after 30 days. The format is functional, organism-based. Put shortly:
as §2

For data set [13], the system named is L1210. As to the kind of experiment: Antileukemic activity against mouse L1210 cells allografted in BDF1 mouse assessed as increase in life span of host at 287 umol/kg, ip relative to control. The format is functional. In outline:
as §1

In data set [14] the test system is L1210. The experiment in a line: Antileukemic activity against mouse L1210 cells allografted in BDF1 mouse assessed as host survival at 26.3 umol/kg, ip after 30 days. The format is functional, organism-based. Put shortly: as §2
Data set [15] relates to L1210. As to the kind of experiment: Antileukemic activity against mouse L1210 cells allografted in BDF1 mouse assessed as increase in life span of host at 144 umol/kg, ip relative to control. The format is functional. In outline: as §2
Data set [16] deals with L1210. The experiment in a line: Antileukemic activity against mouse L1210 cells allografted in BDF1 mouse assessed as increase in life span of host at 28.7 umol/kg, ip relative to control. The format is functional. Put shortly: as §1
Data set [17] has as its system L1210. As to the kind of experiment: Antileukemic activity against mouse L1210 cells allografted in BDF1 mouse assessed as increase in life span of host at 71.8 umol/kg, ip relative to control. The format is functional. Put shortly: as §1
Data set [18] has as its system L1210. As to the kind of experiment: Antileukemic activity against mouse L1210 cells allografted in BDF1 mouse assessed as host survival at 5.74 umol/kg, ip after 30 days. The format is functional, organism-based. Put shortly:
as §2

For data set [19], the system named is L1210. As to the kind of experiment: Antileukemic activity against mouse L1210 cells allografted in BDF1 mouse assessed as increase in life span of host at 4.87 umol/kg, ip relative to control. The format is functional. Put shortly: as §1
Data set [20] deals with L1210. As to the kind of experiment: Antileukemic activity against mouse L1210 cells allografted in BDF1 mouse assessed as increase in life span of host at 69.8 umol/kg, ip relative to control. The format is functional. In outline: as §1
The species entered for the next data set is Mus musculus. The experiment in a line: Toxicity in mouse L1210 cells allografted BDF1 mouse. The format is organism-based.
For data set [21], the system named is L1210. As to the kind of experiment: Antileukemic activity against mouse L1210 cells allografted in BDF1 mouse assessed as increase in life span of host at 27.9 umol/kg, ip relative to control. The format is functional. Put shortly: as §1
Data set [22] concerns L1210. As to the kind of experiment: Antileukemic activity against mouse L1210 cells allografted in BDF1 mouse assessed as host survival at 4.87 umol/kg, ip after 30 days. The format is functional, organism-based. In outline: as §2
In data set [23] the test system is L1210. The experiment in a line: Antileukemic activity against mouse L1210 cells allografted in BDF1 mouse assessed as host survival at 5.56 umol/kg, po qd for 4 days measured after 30 days. The format is functional, organism-based.
Data set [24] deals with L1210. The experiment in a line: Antileukemic activity against mouse L1210 cells allografted in BDF1 mouse assessed as host survival at 5.56 umol/kg, sc qd for 5 days measured after 30 days. The format is functional, organism-based.
Data set [25] concerns L1210. As to the kind of experiment: Antileukemic activity against mouse L1210 cells allografted in BDF1 mouse assessed as host survival at 5.21 umol/kg, ip after 30 days. The format is functional, organism-based. Put shortly: as §2
Data set [26] relates to L1210. The experiment in a line: Antileukemic activity against mouse L1210 cells allografted in BDF1 mouse assessed as host survival at 1.11 umol/kg, ip qd for 5 days measured after 30 days. The format is functional, organism-based. In outline: as §2
For data set [27], the system named is L1210. As to the kind of experiment: Antileukemic activity against mouse L1210 cells allografted in BDF1 mouse assessed as host survival at 278 umol/kg, ip after 30 days. The format is functional, organism-based. Put shortly:
as §2

For data set [28], the system named is L1210. The experiment in a line: Antileukemic activity against mouse L1210 cells allografted in BDF1 mouse assessed as host survival at 13.8 umol/kg, sc qd for 5 days measured after 30 days. The format is functional, organism-based.
Data set [29] deals with L1210. As to the kind of experiment: Antileukemic activity against mouse L1210 cells allografted in BDF1 mouse assessed as host survival at 139 umol/kg, ip after 30 days. The format is functional, organism-based. Put shortly: as §2
The test system of data set [30] is L1210. As to the kind of experiment: Antileukemic activity against mouse L1210 cells allografted in BDF1 mouse assessed as host survival at 13.8 umol/kg, ip qd for 5 days measured after 30 days. The format is functional, organism-based. Put shortly:
as §2

The test system of data set [31] is L1210. The experiment in a line: Antileukemic activity against mouse L1210 cells allografted in BDF1 mouse assessed as host survival at 1.11 umol/kg, sc qd for 5 days measured after 30 days. The format is functional, organism-based.
Data set [32] has as its system L1210. The experiment in a line: Antileukemic activity against mouse L1210 cells allografted in BDF1 mouse assessed as host survival at 5.56 umol/kg, ip qd for 5 days measured after 30 days. The format is functional, organism-based. In outline:
as §2

Data set [33] deals with L1210. As to the kind of experiment: Antileukemic activity against mouse L1210 cells allografted in BDF1 mouse assessed as host survival at 27.8 umol/kg, ip after 30 days. The format is functional, organism-based. In outline: as §2
In data set [34] the test system is L1210. As to the kind of experiment: Antileukemic activity against mouse L1210 cells allografted in BDF1 mouse assessed as host survival at 27.8 umol/kg, po qd for 4 days measured after 30 days. The format is functional, organism-based.
The subject of data set [35] is L1210. As to the kind of experiment: Antileukemic activity against mouse L1210 cells allografted in BDF1 mouse assessed as host survival at 27.8 umol/kg, sc qd for 5 days measured after 30 days. The format is functional, organism-based.
For data set [36], the system named is L1210. The experiment in a line: Antileukemic activity against mouse L1210 cells allografted in BDF1 mouse assessed as host survival at 13.8 umol/kg, po qd for 4 days measured after 30 days. The format is functional, organism-based.

Take `CCC1(O)C(=O)OCc2c1cc1n(c2=O)CC2Cc3ccccc3N(C=O)C12` (mixture of isomers): the ILS at 27.8 µmol/kg with L1210 [1] was greater than 244%. Besides, the solubility entry in [2] is recorded as “Insoluble”. For the same molecule, the outcome with L1210 [3], in the data set on L1210 [5] and in the data set with L1210 [7] was inactive. Moreover, the ILS at 132 µmol/kg with L1210 [4] is -3%. For the same molecule, the ILS at 26.3 µmol/kg with L1210 [6] was -6%. In the data set with L1210 [8], the ILS at 5.56 µmol/kg came to 34%. Further, the ILS at 65.8 µmol/kg in the data set with L1210 [9] is -9%.

On to `CCC1(O)C(=O)OCc2c1cc1n(c2=O)Cc2cc3ccccc3nc2-1` (racemic), for which the result in the data set on L1210 [10], in the data set with L1210 [12], with L1210 [14] and in the data set with L1210 [18] was inactive. Moreover, in the data set on L1210 [11], the ILS at 5.74 µmol/kg was determined as 16%. The solubility result in data set [2] is “Insoluble”. In the data set with L1210 [13], the ILS at 287 µmol/kg was -43%. The ILS at 144 µmol/kg in the data set on L1210 [15] is greater than 60%. Further, in the data set with L1210 [16], the ILS at 28.7 µmol/kg was 84%. In addition, in the data set on L1210 [17], the ILS at 71.8 µmol/kg is greater than 155%. Further, in the data set with L1210 [6], the ILS at 26.3 µmol/kg turned out to be 6%.

In the case of `C#CCC1(O)C(=O)OCc2c1cc1n(c2=O)Cc2cc3ccccc3nc2-1` (racemic), in the data set on L1210 [19], the ILS at 4.87 µmol/kg stood at 58%. The solubility result in data set [2] is recorded as “Insoluble”. Further, the ILS at 69.8 µmol/kg in the data set with L1210 [20] is greater than 149%. In addition, the Activity result in the data set listed under Mus musculus is “Toxic”. Further, the ILS at 27.9 µmol/kg in the data set on L1210 [21] is greater than 117%. Moreover, in the data set on L1210 [22], the outcome was inactive.

For `C=CCC1(O)C(=O)OCc2c1cc1n(c2=O)Cc2cc3ccccc3nc2-1` (racemic), the outcome in the data set with L1210 [23], with L1210 [24], in the data set with L1210 [25], in the data set on L1210 [26], in the data set on L1210 [27] and in the data set on L1210 [28] was inactive. Besides, the outcome in the data set on L1210 [29], in the data set on L1210 [30], in the data set on L1210 [31], in the data set with L1210 [32], in the data set on L1210 [33] and in the data set with L1210 [34] was inactive. In addition, the result in the data set on L1210 [35], in the data set with L1210 [36] and in the data set with L1210 [18] was inactive.
